Measured values reported in ChEMBL document CHEMBL3808388 (J Med Chem, 2016).
Activity calls are given as the source filed them. The rule behind the calls is not given here.

What was measured:
[1] = target: G protein-coupled receptor kinase 5 (Homo sapiens, UniProt P34947); assay: Inhibition of GRK5 (unknown origin) using tubulin as substrate by SDS-PAGE method
[2] = target: T1, Beta-adrenergic receptor kinase 1 (Mus musculus) (UniProt Q99MK8); assay: Inhibition of GRK2 in C57BL/6 mouse cardiomyocytes assessed as increase in contractility at 0.5 uM preincubated for 10 mins followed by beta adrenergic receptor agonist isoproterenol addition for 2 mins; type: cell-based
T1 sequence (whole entry): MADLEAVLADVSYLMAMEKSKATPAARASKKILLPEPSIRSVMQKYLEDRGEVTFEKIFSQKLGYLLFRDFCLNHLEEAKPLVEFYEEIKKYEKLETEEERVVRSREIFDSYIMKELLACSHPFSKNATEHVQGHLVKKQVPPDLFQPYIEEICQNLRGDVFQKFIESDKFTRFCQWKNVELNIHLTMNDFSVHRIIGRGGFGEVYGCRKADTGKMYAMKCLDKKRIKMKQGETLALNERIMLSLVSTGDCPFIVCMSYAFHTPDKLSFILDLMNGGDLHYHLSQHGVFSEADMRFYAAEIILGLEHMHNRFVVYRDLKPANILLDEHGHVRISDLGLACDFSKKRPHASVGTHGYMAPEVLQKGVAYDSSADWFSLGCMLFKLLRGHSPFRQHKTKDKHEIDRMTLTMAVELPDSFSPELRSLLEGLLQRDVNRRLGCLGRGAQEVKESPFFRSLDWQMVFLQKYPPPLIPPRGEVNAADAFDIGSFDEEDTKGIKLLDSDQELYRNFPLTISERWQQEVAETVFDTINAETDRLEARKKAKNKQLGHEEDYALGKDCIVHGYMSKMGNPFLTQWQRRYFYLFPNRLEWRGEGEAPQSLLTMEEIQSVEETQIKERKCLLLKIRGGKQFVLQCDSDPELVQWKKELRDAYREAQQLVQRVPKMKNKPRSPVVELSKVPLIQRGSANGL

[3] = target: T2, Rhodopsin kinase GRK1 (Homo sapiens, UniProt Q15835); assay: Inhibition of GRK1 (unknown origin) using tubulin as substrate by SDS-PAGE method
T2 sequence (Q15835 whole entry): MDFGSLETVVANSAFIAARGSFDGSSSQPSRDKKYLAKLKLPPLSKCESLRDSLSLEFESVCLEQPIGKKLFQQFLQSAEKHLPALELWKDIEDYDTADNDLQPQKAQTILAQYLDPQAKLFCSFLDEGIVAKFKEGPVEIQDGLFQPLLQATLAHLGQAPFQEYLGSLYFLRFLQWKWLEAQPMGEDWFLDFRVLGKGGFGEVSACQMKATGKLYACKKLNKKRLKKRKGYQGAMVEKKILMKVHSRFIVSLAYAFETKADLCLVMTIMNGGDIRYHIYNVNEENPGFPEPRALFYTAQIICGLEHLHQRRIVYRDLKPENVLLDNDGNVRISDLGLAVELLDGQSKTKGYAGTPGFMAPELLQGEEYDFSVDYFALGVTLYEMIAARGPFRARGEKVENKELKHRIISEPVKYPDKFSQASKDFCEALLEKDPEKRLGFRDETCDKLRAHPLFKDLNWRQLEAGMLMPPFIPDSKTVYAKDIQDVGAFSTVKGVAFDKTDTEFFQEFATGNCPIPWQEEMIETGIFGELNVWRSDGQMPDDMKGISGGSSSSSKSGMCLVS

[4] = Inhibition of PKA (unknown origin) using CREBtide as substrate by ADP-Glo kinase assay; parameters: species or system Homo sapiens
Procedure, shortened: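 ADP-Glo luminescence assay following the manufacturer's protocol. Inhibition curves were fitted from luminescence. IC50s are averages of three separate experiments, each run in duplicate.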

[5] = target: T3, Rho-associated protein kinase 1 (Homo sapiens, UniProt Q13464); assay: Inhibition of ROCK1 (unknown origin) at 10 uM by ADP-Glo kinase assay
Procedure, shortened: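 ADP-Glo luminescence assay following the manufacturer's protocol. Percent inhibition was read at a single 10 μM inhibitor concentration.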
Target sequence in this assay (Q13464 2-1354 limits assumed): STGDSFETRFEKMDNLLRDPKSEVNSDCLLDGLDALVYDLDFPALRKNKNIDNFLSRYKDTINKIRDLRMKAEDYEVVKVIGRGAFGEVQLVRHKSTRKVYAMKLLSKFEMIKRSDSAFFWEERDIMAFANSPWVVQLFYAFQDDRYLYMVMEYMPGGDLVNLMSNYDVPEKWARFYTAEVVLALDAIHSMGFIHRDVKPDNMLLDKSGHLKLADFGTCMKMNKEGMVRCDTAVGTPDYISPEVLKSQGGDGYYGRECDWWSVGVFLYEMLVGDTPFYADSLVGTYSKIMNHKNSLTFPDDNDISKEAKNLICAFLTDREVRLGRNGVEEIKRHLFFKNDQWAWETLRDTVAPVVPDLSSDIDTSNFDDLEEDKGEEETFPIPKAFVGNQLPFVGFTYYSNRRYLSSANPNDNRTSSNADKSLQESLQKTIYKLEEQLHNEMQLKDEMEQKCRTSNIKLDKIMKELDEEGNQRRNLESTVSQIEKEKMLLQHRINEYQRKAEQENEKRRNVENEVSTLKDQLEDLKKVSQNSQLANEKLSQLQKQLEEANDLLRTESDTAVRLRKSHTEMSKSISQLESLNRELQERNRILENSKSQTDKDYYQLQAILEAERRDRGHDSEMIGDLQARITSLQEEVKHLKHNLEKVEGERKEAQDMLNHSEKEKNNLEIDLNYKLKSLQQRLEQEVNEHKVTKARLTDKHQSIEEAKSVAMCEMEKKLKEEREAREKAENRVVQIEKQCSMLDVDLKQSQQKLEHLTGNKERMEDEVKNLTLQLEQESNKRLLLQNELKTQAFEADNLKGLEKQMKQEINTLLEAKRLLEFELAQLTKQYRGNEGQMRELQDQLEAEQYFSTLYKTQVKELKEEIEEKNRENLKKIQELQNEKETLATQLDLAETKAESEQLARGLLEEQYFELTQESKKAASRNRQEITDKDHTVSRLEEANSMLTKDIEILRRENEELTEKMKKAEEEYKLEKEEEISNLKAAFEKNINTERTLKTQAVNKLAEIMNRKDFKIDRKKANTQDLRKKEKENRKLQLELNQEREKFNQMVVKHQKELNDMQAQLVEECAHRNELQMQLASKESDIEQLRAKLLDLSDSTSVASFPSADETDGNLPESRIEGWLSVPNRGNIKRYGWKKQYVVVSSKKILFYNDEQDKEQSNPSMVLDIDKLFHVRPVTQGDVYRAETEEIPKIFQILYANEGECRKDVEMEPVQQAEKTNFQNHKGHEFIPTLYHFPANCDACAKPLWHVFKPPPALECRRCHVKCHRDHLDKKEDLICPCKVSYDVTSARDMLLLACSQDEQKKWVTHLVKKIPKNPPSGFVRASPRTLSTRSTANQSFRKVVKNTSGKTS

[6] = target: T1, Beta-adrenergic receptor kinase 1 (Mus musculus); assay: Inhibition of GRK2 in C57BL/6 mouse cardiomyocytes assessed as increase in contractility at 1 uM preincubated for 10 mins followed by beta adrenergic receptor agonist isoproterenol addition for 2 mins; type: cell-based
[7] = target: T3, Rho-associated protein kinase 1; assay: Inhibition of ROCK1 (unknown origin) by ADP-Glo kinase assay
Target sequence in this assay (Q13464 whole entry): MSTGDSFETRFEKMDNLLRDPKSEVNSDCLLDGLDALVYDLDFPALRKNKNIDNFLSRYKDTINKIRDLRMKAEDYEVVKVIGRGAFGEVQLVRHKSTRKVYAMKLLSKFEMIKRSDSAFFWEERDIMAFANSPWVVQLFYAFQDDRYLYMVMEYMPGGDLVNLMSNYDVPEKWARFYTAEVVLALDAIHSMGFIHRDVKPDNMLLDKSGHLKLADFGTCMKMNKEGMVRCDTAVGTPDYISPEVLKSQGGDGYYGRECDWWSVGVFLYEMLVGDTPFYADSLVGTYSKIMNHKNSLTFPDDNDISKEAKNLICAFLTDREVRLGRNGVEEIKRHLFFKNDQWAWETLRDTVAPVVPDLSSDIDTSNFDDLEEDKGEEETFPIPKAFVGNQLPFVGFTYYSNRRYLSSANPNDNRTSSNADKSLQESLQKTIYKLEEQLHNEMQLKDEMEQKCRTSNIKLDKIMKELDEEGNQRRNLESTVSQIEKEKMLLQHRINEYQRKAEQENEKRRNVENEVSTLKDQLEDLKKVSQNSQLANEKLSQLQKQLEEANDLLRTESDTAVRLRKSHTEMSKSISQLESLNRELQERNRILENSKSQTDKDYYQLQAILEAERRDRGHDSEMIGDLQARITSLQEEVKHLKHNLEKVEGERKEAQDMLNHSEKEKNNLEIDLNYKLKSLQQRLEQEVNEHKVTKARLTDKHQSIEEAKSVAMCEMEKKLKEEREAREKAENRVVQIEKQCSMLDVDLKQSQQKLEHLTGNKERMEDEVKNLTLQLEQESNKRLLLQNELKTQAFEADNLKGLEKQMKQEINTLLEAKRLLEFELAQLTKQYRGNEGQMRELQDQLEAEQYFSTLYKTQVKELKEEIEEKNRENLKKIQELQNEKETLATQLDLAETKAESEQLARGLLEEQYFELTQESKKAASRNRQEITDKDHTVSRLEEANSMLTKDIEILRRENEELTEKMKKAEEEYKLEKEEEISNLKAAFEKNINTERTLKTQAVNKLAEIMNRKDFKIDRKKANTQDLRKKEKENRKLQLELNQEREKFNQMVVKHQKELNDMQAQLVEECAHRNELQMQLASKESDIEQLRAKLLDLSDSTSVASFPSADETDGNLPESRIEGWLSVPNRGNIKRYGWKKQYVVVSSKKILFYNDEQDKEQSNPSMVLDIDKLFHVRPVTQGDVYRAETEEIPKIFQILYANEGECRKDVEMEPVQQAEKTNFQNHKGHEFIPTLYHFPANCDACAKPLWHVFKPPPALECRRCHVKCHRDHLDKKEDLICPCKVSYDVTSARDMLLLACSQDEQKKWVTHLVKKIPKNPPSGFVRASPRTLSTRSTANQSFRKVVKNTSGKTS

G protein-coupled receptor kinase 5, sequence (P34947 whole entry): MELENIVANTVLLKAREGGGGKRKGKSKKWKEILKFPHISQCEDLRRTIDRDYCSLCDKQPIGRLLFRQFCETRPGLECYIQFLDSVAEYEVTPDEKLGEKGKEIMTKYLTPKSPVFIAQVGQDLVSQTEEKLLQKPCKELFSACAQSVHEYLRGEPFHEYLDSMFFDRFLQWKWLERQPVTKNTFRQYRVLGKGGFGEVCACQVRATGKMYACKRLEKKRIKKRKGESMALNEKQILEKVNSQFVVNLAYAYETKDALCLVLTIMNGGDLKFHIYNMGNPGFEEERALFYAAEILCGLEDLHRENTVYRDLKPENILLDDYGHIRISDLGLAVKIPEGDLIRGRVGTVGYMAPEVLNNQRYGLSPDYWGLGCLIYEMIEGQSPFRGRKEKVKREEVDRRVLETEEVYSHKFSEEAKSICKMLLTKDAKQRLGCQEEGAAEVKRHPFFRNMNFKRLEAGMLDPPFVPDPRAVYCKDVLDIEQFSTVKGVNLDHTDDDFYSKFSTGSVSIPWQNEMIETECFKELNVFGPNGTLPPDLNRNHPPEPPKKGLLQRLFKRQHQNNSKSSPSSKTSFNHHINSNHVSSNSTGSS

IC50 [1] | Activity [2] | IC50 [3] | IC50 [4] | inhibition [5] | Activity [6] | IC50 [7] | SMILES
> 100 µM | Active | > 100 µM | > 100 µM | 0% | – | – | COc1cccc(OC)c1CNC(=O)c1cc(C2NC(=O)NC(C)=C2C(=O)Nc2ccc3[nH]ncc3c2)ccc1F (stereo unspecified)
> 100 µM | – | > 100 µM | > 100 µM | 22% | – | – | CC1=C(C(=O)Nc2ccc3[nH]ncc3c2)C(c2ccc(F)c(C(=O)NCc3c(C(F)(F)F)cccc3C(F)(F)F)c2)NC(=O)N1 (stereo unspecified)
8.1 µM | – | > 100 µM | > 100 µM | – | – | – | COc1ccc(CNC(=O)c2cc(C3NC(=O)NC(C)=C3C(=O)Nc3ccc4[nH]ncc4c3)ccc2F)cc1 (stereo unspecified)
– | – | > 100 µM | > 100 µM | – | Active | – | CC1=C(C(=O)Nc2ccc3[nH]ncc3c2)C(c2ccc(F)c(C(=O)NCc3c(C)cccc3C)c2)NC(=O)N1 (stereo unspecified)
3.8 µM | – | > 100 µM | > 100 µM | – | – | – | COc1cccc(CNC(=O)c2cc(C3NC(=O)NC(C)=C3C(=O)Nc3ccc4[nH]ncc4c3)ccc2F)c1 (stereo unspecified)
– | – | > 100 µM | > 100 µM | – | – | – | CC1=C(C(=O)Nc2ccc3[nH]ncc3c2)C(c2ccc(F)c(C(=O)NCCc3c(C)cccc3C)c2)NC(=O)N1 (stereo unspecified)
– | – | > 100 µM | > 100 µM | – | – | – | CC1=C(C(=O)Nc2ccc3[nH]ncc3c2)C(c2ccc(F)c(CC(=O)NCc3c(C)cccc3C)c2)NC(=O)N1 (stereo unspecified)
5 µM | Active | > 100 µM | > 100 µM | – | – | 0.11 µM | CC1=C(C(=O)Nc2ccc3[nH]ncc3c2)C(c2ccc(F)c(C(=O)NCc3c(F)cccc3F)c2)NC(=O)N1 (stereo unspecified)
– | – | > 100 µM | > 100 µM | – | – | 2.1 µM | CC1=C(C(=O)N(C)c2ccc3[nH]ncc3c2)C(c2ccc(F)c(C(=O)NCc3c(C)cccc3C)c2)NC(=O)N1 (stereo unspecified)
1.8 µM | – | – | – | – | – | 0.012 µM | CC1=C(C(=O)Nc2ccc3[nH]ncc3c2)C(c2ccc(F)c(C(=O)NCc3nccc4ccccc34)c2)NC(=O)N1 (stereo unspecified)
> 100 µM | – | > 100 µM | > 100 µM | – | – | – | COc1cccc(OC)c1CNC(=O)Cc1cc(C2NC(=O)NC(C)=C2C(=O)Nc2ccc3[nH]ncc3c2)ccc1F (stereo unspecified)
> 100 µM | – | > 100 µM | > 100 µM | – | – | 0.56 µM | CNC(=O)c1cc(C2NC(=O)NC(C)=C2C(=O)Nc2ccc3[nH]ncc3c2)ccc1F (stereo unspecified)
– | – | > 100 µM | > 100 µM | – | – | – | CC1=C(C(=O)Nc2ccc3[nH]ncc3c2)C(c2ccc(F)c(C(=O)NCc3ncccc3C)c2)NC(=O)N1 (stereo unspecified)
– | – | > 100 µM | > 100 µM | – | – | 0.084 µM | CC1=C(C(=O)Nc2ccc3[nH]ncc3c2)C(c2ccc(F)c(C(=O)NCCc3ccncc3)c2)NC(=O)N1 (stereo unspecified)
> 100 µM | – | > 100 µM | > 100 µM | – | – | – | CC1=C(C(=O)Nc2ccc3[nH]ncc3c2)C(c2ccc(F)c(C(=O)NCc3c(Cl)cccc3Cl)c2)NC(=O)N1 (stereo unspecified)

The remaining lines, values behind:

SMILES | IC50 [1] | Activity [2] | IC50 [3] | IC50 [4] | inhibition [5] | Activity [6] | IC50 [7]
CC1=C(C(=O)Nc2ccc3[nH]ncc3c2)C(c2ccc(F)c(C(=O)NCc3cccc(F)c3)c2)NC(=O)N1 (stereo unspecified) | – | – | 11.9 µM | > 100 µM | – | – | –
CC1=C(C(=O)Nc2ccc3c(c2)OCO3)C(c2ccc(F)c(C(=O)NCc3ccccn3)c2)NC(=O)N1 (stereo unspecified) | > 100 µM | – | > 100 µM | > 100 µM | – | – | –
CC1=C(C(=O)Nc2ccc3[nH]ncc3c2)C(c2ccc(F)c(C(=O)NCCc3ccccn3)c2)NC(=O)N1 (stereo unspecified) | 6.2 µM | – | > 100 µM | > 100 µM | – | – | –
CC1=C(C(=O)Nc2ccc3[nH]ncc3c2)C(c2ccc(F)c(C(=O)NCc3ccccc3)c2)NC(=O)N1 (stereo unspecified) | 4.7 µM | – | 71 µM | > 100 µM | – | – | –
CCCn1c(CNc2cccc(C(=O)NCc3c(F)cccc3F)c2)nnc1-c1ccncn1 | 2.2 µM | – | 9 µM | – | 10% | – | –
COc1ccccc1CNC(=O)c1cc(C2NC(=O)NC(C)=C2C(=O)Nc2ccc3[nH]ncc3c2)ccc1F (stereo unspecified) | 2.3 µM | – | 16 µM | > 100 µM | – | – | –
CC1=C(C(=O)Nc2ccc3[nH]ncc3c2)C(c2ccc(F)cc2)NC(=O)N1 (stereo unspecified) [GSK-180736A] | – | – | > 100 µM | – | – | Active | 0.1 µM
CC1=C(C(=O)Nc2ccc3[nH]ncc3c2)C(c2ccc(F)c(C(=O)NCc3ccccn3)c2)NC(=O)N1 (stereo unspecified) | – | Active | 3.9 µM | > 100 µM | – | – | –
Fc1ccc([C@@H]2CCNC[C@H]2COc2ccc3c(c2)OCO3)cc1 [PAROXETINE] | – | – | – | > 100 µM | 10% | – | –
CC1=C(C(=O)Nc2ccc3[nH]ncc3c2)C(c2ccc(F)c(C(=O)NCc3cc(C(F)(F)F)cc(C(F)(F)F)c3)c2)NC(=O)N1 (stereo unspecified) | > 100 µM | – | > 100 µM | > 100 µM | – | – | –
CC1=C(C(=O)Nc2ccc3[nH]ncc3c2)C(c2ccc(F)c(CC(=O)NCc3c(C(F)(F)F)cccc3C(F)(F)F)c2)NC(=O)N1 (stereo unspecified) | > 100 µM | – | > 100 µM | > 100 µM | – | – | –
CC1=C(C(=O)Nc2ccc3[nH]ncc3c2)C(c2ccc(F)c(C(=O)O)c2)NC(=O)N1 (stereo unspecified) | – | – | > 100 µM | 78.1 µM | – | – | 0.19 µM
